Legend:
[1] = target: Cyclin-dependent kinase 5/CDK5 activator 1 (Homo sapiens, UniProt Q00535+Q15078); assay: (§1) Inhibition of mammalian CDK5/p25; format: protein-complex assay
Summary of the method: (§2)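 Recombinant CDK5 and p25, each expressed in E. coli as GST fusions and affinity-purified on glutathione agarose, mixed in equal amounts. Phosphate incorporation onto P81 paper read by scintillation counting, blank subtracted. Activity taken as % of uninhibited. IC50 from dose-response curves.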

[2] = test system: SH-SY5Y; assay: Survival of human SH-SY5Y cells at 25 uM by MTS reduction assay; format: functional, cell-based; conditions: for viability at 25 µM: Homo sapiens, SH-SY5Y, read-out: Survival
Summary of the method: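 Viability was read by MTS reduction and expressed as percent of untreated cells, as the average ± SE of three independent measurements, representative of two independent experiments.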

[3] = test system: SH-SY5Y; assay: Survival of human SH-SY5Y cells after 24 hrs by MTS reduction assay; format: functional, cell-based
[4] = test system: SH-SY5Y; assay: Survival of human SH-SY5Y cells after 48 hrs by MTS reduction assay; format: functional, cell-based
[5] = test system: SH-SY5Y; assay: Death of human SH-SY5Y cells at 25 uM after 48 hrs by LDH release assay; format: functional
Summary of the method: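 SH-SY5Y human neuroblastoma cells were grown in DMEM with 2 mM L-glutamine, antibiotics and 10% FCS at 37 °C under 5% CO2. […] Lactate dehydrogenase release was measured 48 h after addition and expressed as percent cell death.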

[6] = test system: HT-29; assay: Survival of human HT29 cells after 48 hrs by MTS reduction assay; format: functional, cell-based
[7] = test system: HCT-116; assay: Survival of human HCT116 cells after 48 hrs by MTS reduction assay; format: functional, cell-based
Summary of the method: (§3)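 Viability read by MTS reduction. IC50 taken from dose-response curves, triplicate measurements. HCT116 grown in McCoy's 5A with 10% FCS. MDA-MB-231 grown in DMEM with 10% FCS and seeded at 7500 cells/well.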

[8] = test system: MDA-MB-231; assay: Survival of human MDA-MB-231 cells after 48 hrs by MTS reduction assay; format: functional, cell-based; summary of the method: as §3
[9] = test system: A549; assay: Survival of human A549 cells after 48 hrs by MTS reduction assay; format: functional, cell-based
[10] = test system: PC-3; assay: Survival of human PC3 cells after 48 hrs by MTS reduction assay; format: functional, cell-based
[11] = test system: BP8; assay: Survival of […] AhR -/- BP8 cells after 48 hrs by MTS reduction assay; format: functional, cell-based
[12] = test system: Huh-7; assay: Survival of human Huh7 cells after 48 hrs by MTS reduction assay; format: functional, cell-based
[13] = test system: HEK293; assay: Survival of human HEK293 cells after 48 hrs by MTS reduction assay; format: functional, cell-based
[14] = test system: SH-SY5Y; assay: Death of human SH-SY5Y cells in absence of 20 uM Q-VD-OPh by MTS reduction assay; format: functional, cell-based; conditions: read-out: IC50
[15] = test system: F1 (hepatoma cell line); assay: Survival of mouse F1 cells after 48 hrs by MTS reduction assay; conditions: F1
[16] = Inhibition of starfish CDK1/cyclin B in presence of 15 uM ATP; design: species or system Marthasterias glacialis
[17] = target: Cyclin-dependent kinase 5/CDK5 activator 1 (Homo sapiens, UniProt Q00535); assay: as §1; format: protein-complex assay; summary of the method: as §2
Chain of Cyclin-dependent kinase 5/CDK5 activator 1 (Homo sapiens, UniProt Q00535) (Q00535 whole entry): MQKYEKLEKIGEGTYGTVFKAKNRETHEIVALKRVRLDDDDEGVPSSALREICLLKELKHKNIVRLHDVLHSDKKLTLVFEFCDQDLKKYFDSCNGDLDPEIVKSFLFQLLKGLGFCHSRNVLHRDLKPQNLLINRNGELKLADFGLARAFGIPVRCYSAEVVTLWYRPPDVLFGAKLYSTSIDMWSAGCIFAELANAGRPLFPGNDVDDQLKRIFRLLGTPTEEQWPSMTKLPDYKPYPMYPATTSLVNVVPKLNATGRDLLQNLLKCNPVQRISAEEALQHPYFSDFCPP
Chain of Cyclin-dependent kinase 5/CDK5 activator 1 (Homo sapiens, UniProt Q00535) (Q15078 whole entry, further chain): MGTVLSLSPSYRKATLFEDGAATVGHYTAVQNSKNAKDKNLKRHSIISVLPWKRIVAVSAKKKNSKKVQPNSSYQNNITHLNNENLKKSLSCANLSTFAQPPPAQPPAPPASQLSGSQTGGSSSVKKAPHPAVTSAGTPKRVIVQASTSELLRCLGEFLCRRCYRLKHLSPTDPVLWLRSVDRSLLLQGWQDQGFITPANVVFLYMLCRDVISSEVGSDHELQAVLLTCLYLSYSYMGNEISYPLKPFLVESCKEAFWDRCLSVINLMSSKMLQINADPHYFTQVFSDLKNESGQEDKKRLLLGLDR

[18] = test system: SH-SY5Y; assay: Death of human SH-SY5Y cells in presence of 20 uM Q-VD-OPh by MTS reduction assay; format: functional, cell-based
[19] = Survival of mouse F1 cells after 48 hrs by MTS reduction assay; conditions: Mus musculus, F1, 48 h

Chain of Cyclin-dependent kinase 5/CDK5 activator 1 (Homo sapiens, UniProt Q00535+Q15078) (Q00535 whole entry, the tested form may be a part): as the sequence (Q00535 whole entry) above
Chain of Cyclin-dependent kinase 5/CDK5 activator 1 (Homo sapiens, UniProt Q00535+Q15078) (Q15078 whole entry, the tested form may be a part): as the sequence (Q15078 whole entry, further chain) above

Row | SMILES | IC50 [1] | Survival [2] | Activity [5] | IC50 ([6]; ht-29) | IC50 ([13]; hek293) | IC50 [16] | IC50 [17] | IC50 ([3]; Homo sapiens, SH-SY5Y, 24 h) | IC50 ([4]; Homo sapiens, SH-SY5Y, 48 h) | IC50 ([8]; Homo sapiens, MDA-MB-231, 48 h) | IC50 ([9]; Homo sapiens, A549, 48 h) | IC50 ([10]; Homo sapiens, PC-3, 48 h) | IC50 ([11]; Mus musculus, BP8, 48 h) | IC50 ([14]; Homo sapiens, SH-SY5Y) | IC50 ([18]; Homo sapiens, SH-SY5Y) | IC50 [19] | other results
1 | CN(C)CCO/N=C1/C(c2c(O)[nH]c3c(Br)cccc23)=Nc2ccccc21 | > 10 µM | 1% | 86% | 21.8 µM | 14.4 µM | – | – | – | – | – | – | – | – | – | – | – | IC50 ([3]; sh-sy5y): 4.1 µM; IC50 ([4]; sh-sy5y): 2 µM; IC50 ([7]; hct-116): 6.5 µM; IC50 ([8]; mda-mb-231): 26.4 µM; IC50 ([9]; a549): 21.8 µM; IC50 ([10]; pc-3): 27.2 µM; IC50 ([11]; bp8): 19.5 µM; IC50 ([12]; huh-7): 19.6 µM; IC50 ([14]; sh-sy5y): 1.5 µM; IC50 [15]: 5.5 µM
2 | Cl.Cl.Oc1[nH]c2c(Br)cccc2c1C1=Nc2ccccc2/C1=N\OCCN1CCNCC1 | – | – | 100% | 1.9 µM | 1.9 µM | > 10 µM | > 10 µM | 6 µM | 6 µM | 5.1 µM | 6 µM | 6 µM | 5.4 µM | 6.2 µM | 6.8 µM | 1.4 µM | viability at 25 µM [2]: 3%; IC50 ([7]; Homo sapiens, HCT-116, 48 h): 5.1 µM; IC50 ([12]; huh-7): 2 µM
3 | Oc1[nH]c2c(Br)cccc2c1C1=Nc2ccccc2/C1=N\OCCN1CCCC1 | > 10 µM | 13% | 14% | – | – | – | – | – | – | – | – | – | – | 2 µM | > 25 µM | – | IC50 ([3]; sh-sy5y): 3.6 µM; IC50 ([4]; sh-sy5y): 2.3 µM
4 | CCN(CC)CCO/N=C1/C(c2c(O)[nH]c3c(Br)cccc23)=Nc2ccccc21 | > 10 µM | 49% | – | – | – | – | – | – | – | – | – | – | – | – | – | – | –
5 | Cn1c(O)c(C2=Nc3ccccc3/C2=N\OCCN2CCCC2)c2cccc(Br)c21 | > 10 µM | 15% | 78% | 19.8 µM | 21.4 µM | – | – | – | – | – | – | – | – | – | – | – | IC50 ([3]; sh-sy5y): 7.8 µM; IC50 ([4]; sh-sy5y): 5 µM; IC50 ([7]; hct-116): 13.6 µM; IC50 ([8]; mda-mb-231): 26.8 µM; IC50 ([9]; a549): 21 µM; IC50 ([10]; pc-3): 21.6 µM; IC50 ([11]; bp8): 18.8 µM; IC50 ([12]; huh-7): 18.8 µM; IC50 ([14]; sh-sy5y): 6.1 µM; IC50 ([18]; sh-sy5y): > 25 µM; IC50 [15]: 5.6 µM
6 | CCN(CC)CCO/N=C1/C(c2c(O)[nH]c3c(Br)cccc23)=Nc2ccccc21.Cl (stereo in doubt; 13ls) | > 10 µM | 72% | – | – | – | – | – | – | – | – | – | – | – | – | – | – | –
7 | Cl.Cn1c(O)c(C2=Nc3ccccc3/C2=N\OCCN2CCCC2)c2cccc(Br)c21 | – | 1% | 94% | 5.4 µM | 8 µM | > 10 µM | > 10 µM | 7.3 µM | 4 µM | – | 14.6 µM | 19 µM | – | 5 µM | 13 µM | 2.9 µM | IC50 ([7]; hct-116): 5.1 µM; IC50 ([8]; mda-mb-231): 12 µM; IC50 ([11]; bp8): 7.5 µM; IC50 ([12]; huh-7): 5.6 µM
8 | CN(C)CCO/N=C1/C(c2c(O)[nH]c3c(Br)cccc23)=Nc2ccccc21.Cl | – | 5% | 84% | 2.4 µM | 3 µM | > 10 µM | > 10 µM | 2.1 µM | 1 µM | 18.8 µM | – | 15 µM | > 30 µM | 1.1 µM | > 25 µM | – | IC50 ([7]; hct-116): 2 µM; IC50 ([9]; a549): 5.8 µM; IC50 ([12]; Homo sapiens, Huh-7, 48 h): 11.2 µM; IC50 [15]: 1.7 µM
9 | CN(C)CCO/N=C1/C(c2c(O)n(C)c3c(Br)cccc23)=Nc2ccccc21 | > 10 µM | 49% | 33% | – | – | – | – | – | – | – | – | – | – | 6.4 µM | > 25 µM | – | IC50 ([3]; sh-sy5y): > 25 µM; IC50 ([4]; sh-sy5y): 5.5 µM
10 | CCN(CC)CCO/N=C1/C(c2c(O)n(C)c3c(Br)cccc23)=Nc2ccccc21 | > 10 µM | 83% | – | – | – | – | – | – | – | – | – | – | – | – | – | – | –
11 | CN(C)CCO/N=C1/C(c2c(O)n(C)c3c(Br)cccc23)=Nc2ccccc21.Cl | – | 4% | 80% | – | – | > 10 µM | > 10 µM | 21 µM | 9 µM | 17.8 µM | 20.8 µM | 25 µM | 19 µM | – | – | 5.4 µM | IC50 ([7]; Homo sapiens, HCT-116, 48 h): 15.7 µM; IC50 ([12]; Homo sapiens, Huh-7, 48 h): 18 µM; IC50 ([13]; Homo sapiens, HEK293, 48 h): 18.8 µM; IC50 ([14]; sh-sy5y): 11 µM
12 | O=Nc1c(-c2c(O)[nH]c3c(Br)cccc23)[nH]c2ccccc12 | – | – | 94% | – | – | – | – | 8 µM | 7.1 µM | 10.5 µM | 21.8 µM | 19.8 µM | 19.4 µM | 7 µM | 7 µM | 8 µM | viability at 25 µM [2]: 4%; IC50 ([6]; Homo sapiens, HT-29, 48 h): 21.2 µM; IC50 ([7]; Homo sapiens, HCT-116, 48 h): 6.2 µM; IC50 ([12]; Homo sapiens, Huh-7, 48 h): 9 µM; IC50 ([13]; Homo sapiens, HEK293, 48 h): 12.3 µM
13 | Cl.Oc1[nH]c2c(Br)cccc2c1C1=Nc2ccccc2/C1=N\OCCN1CCCC1 | – | – | 80% | – | – | > 100 µM | > 10 µM | 3.1 µM | 2 µM | > 30 µM | 16 µM | 30 µM | > 30 µM | – | – | 3.1 µM | viability at 25 µM [2]: 12%; IC50 ([7]; Homo sapiens, HCT-116, 48 h): 3.8 µM; IC50 ([12]; Homo sapiens, Huh-7, 48 h): 13.6 µM; IC50 ([13]; Homo sapiens, HEK293, 48 h): > 30 µM; IC50 ([14]; sh-sy5y): 2.8 µM
14 | Oc1[nH]c2c(Br)cccc2c1C1=Nc2ccccc2/C1=N\OCCN1CCOCC1 | > 10 µM | 98% | – | – | – | – | – | – | – | – | – | – | – | – | – | – | –
